From ChEMBL document CHEMBL1926550, “Synthesis and antibacterial activity of naphthyridone derivatives containing mono/difluoro-methyloxime pyrrolidine scaffolds” (2012)
In brackets after ≈: the same amount, converted by molar mass.

What follows are molecules tested on Enterococcus faecium (assay: Antibacterial activity against Enterococcus faecium 09-6 after 18 hrs by two fold serial dilution method). Conditions: 09-6, 18 h.
Type: functional
Method in brief: (§1)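 Agar two-fold serial dilution in melted Mueller-Hinton agar, final concentrations 128 down to 0.008 μg/mL. Plates inoculated with 10⁴ cfu and incubated at 35 °C for 18 h. MIC taken as the lowest concentration giving no visible growth on the plate.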

**Q.** With O=C(O)c1cn(C2CC2)c2cc(N3CCNCC3)c(F)cc2c1=O [CIPROFLOXACIN] as the molecule, how does the MIC read?
**A.** 0.5 µg/mL (≈ 1.51 µM)

Each molecule was assayed on Staphylococcus aureus (assay: Antibacterial activity against methicillin-sensitive Staphylococcus aureus 10-2 after 18 hrs by two fold serial dilution method). Conditions: 10-2, 18 h.
Type: functional
Method in brief: as §1

**Q.** With O=C(O)c1cn(C2CC2)c2cc(N3CCNCC3)c(F)cc2c1=O [CIPROFLOXACIN] as the molecule, how does the MIC read?
**A.** 64 µg/mL (≈ 193 µM)

Each molecule was assayed on Staphylococcus aureus (assay: Antibacterial activity against methicillin-sensitive Staphylococcus aureus 10-1 after 18 hrs by two fold serial dilution method). Conditions: 10-1, 18 h.
Type: functional
Method in brief: as §1

**Q.** O=C(O)c1cn(C2CC2)c2cc(N3CCNCC3)c(F)cc2c1=O [CIPROFLOXACIN] was tested. Which MIC did it give?
**A.** 0.015 µg/mL (≈ 0.0453 µM)

What follows are molecules tested on Staphylococcus epidermidis (assay: Antibacterial activity against methicillin-sensitive Staphylococcus epidermidis 10-2 after 18 hrs by two fold serial dilution method). Conditions: 10-2, 18 h.
Type: functional
Method in brief: as §1

**Q.** How did the MIC turn out when O=C(O)c1cn(C2CC2)c2cc(N3CCNCC3)c(F)cc2c1=O [CIPROFLOXACIN] was run?
**A.** 64 µg/mL (≈ 193 µM)

What follows are molecules tested on Enterococcus faecium (assay: Antibacterial activity against Enterococcus faecium 09-4 after 18 hrs by two fold serial dilution method). Conditions: 09-4, 18 h.
Type: functional
Method in brief: as §1

**Q.** Which MIC does the source give for O=C(O)c1cn(C2CC2)c2cc(N3CCNCC3)c(F)cc2c1=O [CIPROFLOXACIN] here?
**A.** 0.5 µg/mL (≈ 1.51 µM)

Each molecule was assayed on Enterococcus faecium (assay: Antibacterial activity against Enterococcus faecium 09-1 after 18 hrs by two fold serial dilution method). Conditions: 09-1, 18 h.
Type: functional
Method in brief: as §1

**Q.** How did the MIC turn out when O=C(O)c1cn(C2CC2)c2cc(N3CCNCC3)c(F)cc2c1=O [CIPROFLOXACIN] was run?
**A.** > 128 µg/mL

These molecules were tested on Pseudomonas aeruginosa (assay: Antibacterial activity against Pseudomonas aeruginosa 10-2 after 18 hrs by two fold serial dilution method). Conditions: 10-2, 18 h.
Type: functional
Method in brief: as §1

**Q.** For O=C(O)c1cn(C2CC2)c2cc(N3CCNCC3)c(F)cc2c1=O [CIPROFLOXACIN], which MIC is on record?
**A.** > 128 µg/mL

What follows are molecules tested on Staphylococcus epidermidis (assay: Antibacterial activity against methicillin-resistant Staphylococcus epidermidis 10-1 after 18 hrs by two fold serial dilution method). Conditions: 10-1, 18 h.
Type: functional
Method in brief: (§2)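 Agar two-fold serial dilution in melted Mueller-Hinton agar, 128 to 0.008 μg/mL. Plates inoculated with 10⁴ cfu, incubated 35 °C for 18 h. MIC taken as lowest concentration giving no visible growth on the plate.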

**Q.** With O=C(O)c1cn(C2CC2)c2cc(N3CCNCC3)c(F)cc2c1=O [CIPROFLOXACIN] as the molecule, how does the MIC read?
**A.** 16 µg/mL (≈ 48.3 µM)

These molecules were tested on Enterococcus faecium (assay: Antibacterial activity against Enterococcus faecium 09-5 after 18 hrs by two fold serial dilution method). Conditions: 09-5, 18 h.
Type: functional
Method in brief: as §1

**Q.** With O=C(O)c1cn(C2CC2)c2cc(N3CCNCC3)c(F)cc2c1=O [CIPROFLOXACIN] as the molecule, how does the MIC read?
**A.** 64 µg/mL (≈ 193 µM)

Each molecule was assayed on Enterococcus faecium (assay: Antibacterial activity against Enterococcus faecium 09-2 after 18 hrs by two fold serial dilution method). Conditions: 09-2, 18 h.
Type: functional
Method in brief: as §1

**Q.** How did the MIC turn out when O=C(O)c1cn(C2CC2)c2cc(N3CCNCC3)c(F)cc2c1=O [CIPROFLOXACIN] was run?
**A.** > 128 µg/mL

The molecules below were run on Pseudomonas aeruginosa (assay: Antibacterial activity against Pseudomonas aeruginosa 10-1 after 18 hrs by two fold serial dilution method). Conditions: 10-1, 18 h.
Type: functional
Method in brief: as §1

**Q.** How did the MIC turn out when O=C(O)c1cn(C2CC2)c2cc(N3CCNCC3)c(F)cc2c1=O [CIPROFLOXACIN] was run?
**A.** 0.06 µg/mL (≈ 0.181 µM)

These molecules were tested on Staphylococcus epidermidis (assay: Antibacterial activity against methicillin-resistant Staphylococcus epidermidis 10-4 after 18 hrs by two fold serial dilution method). Conditions: 10-4, 18 h.
Type: functional
Method in brief: as §2

**Q.** Which MIC does the source give for O=C(O)c1cn(C2CC2)c2cc(N3CCNCC3)c(F)cc2c1=O [CIPROFLOXACIN] here?
**A.** 8 µg/mL (≈ 24.1 µM)

The molecules below were run on Staphylococcus aureus (assay: Antibacterial activity against Staphylococcus aureus ATCC 25923 after 18 hrs by two fold serial dilution method). Conditions: ATCC 25923, 18 h.
Type: functional
Method in brief: as §1

**Q.** How did the MIC turn out when O=C(O)c1cn(C2CC2)c2cc(N3CCNCC3)c(F)cc2c1=O [CIPROFLOXACIN] was run?
**A.** 0.25 µg/mL (≈ 0.754 µM)

What follows are molecules tested on Streptococcus pneumoniae (assay: Antibacterial activity against Streptococcus pneumoniae 10-1 after 18 hrs by two fold serial dilution method). Conditions: 10-1, 18 h.
Type: functional
Method in brief: as §1

**Q.** For O=C(O)c1cn(C2CC2)c2cc(N3CCNCC3)c(F)cc2c1=O [CIPROFLOXACIN], which MIC is on record?
**A.** 0.03 µg/mL (≈ 0.0905 µM)

What follows are molecules tested on Staphylococcus aureus (assay: Antibacterial activity against methicillin-resistant Staphylococcus aureus 10-4 after 18 hrs by two fold serial dilution method). Conditions: 10-4, 18 h.
Type: functional
Method in brief: as §2

**Q.** How did the MIC turn out when O=C(O)c1cn(C2CC2)c2cc(N3CCNCC3)c(F)cc2c1=O [CIPROFLOXACIN] was run?
**A.** > 128 µg/mL

What follows are molecules tested on Staphylococcus aureus (assay: Antibacterial activity against methicillin-sensitive Staphylococcus aureus 10-5 after 18 hrs by two fold serial dilution method). Conditions: 10-5, 18 h.
Type: functional
Method in brief: as §1

**Q.** How did the MIC turn out when O=C(O)c1cn(C2CC2)c2cc(N3CCNCC3)c(F)cc2c1=O [CIPROFLOXACIN] was run?
**A.** 0.03 µg/mL (≈ 0.0905 µM)

These molecules were tested on Klebsiella pneumoniae (assay: Antibacterial activity against Klebsiella pneumoniae 10-3 infected KM mouse systemic infection model assessed as decrease in mouse mortality administered orally twice after 1 and 4 hrs post infection measured up to 7 days). Conditions: 10-3, po.
Type: functional
Method in brief: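 Strains grown on MH agar at 35 °C for 18 h, suspended in gastric mucin. Male KM mice (19–21 g), groups of 10, infected intraperitoneally with 0.5 mL at 5–10× MLD. Four oral dose levels per drug at 1 and 4 h post infection. Mortality followed 7 days; ED50 with 95% confidence limits by Bliss method.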

**Q.** Which ED50 does the source give for O=C(O)c1cn(C2CC2)c2cc(N3CCNCC3)c(F)cc2c1=O [CIPROFLOXACIN] here?
**A.** 87.5 mg/kg
